According to ChEMBL document CHEMBL1781975, “Synthesis, crystal structure and antimicrobial activity of deoxybenzoin derivatives from genistein” (2008):
≈ marks a conversion by molar mass, not a printed value. Calls of active or inactive are those of the source. The calls are words filed in the database; no cut-off is given here.

Key:
Bacillus subtilis = assay: Antibacterial activity against Bacillus subtilis after 24 hrs by MTT assay; assay type: functional
Summary of the method: (§1)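 Broth microdilution MIC in Mueller-Hinton medium, compounds from a 50 mg/ml DMSO stock serially diluted in the wells. Inoculum approx. 10⁵ cfu/ml, incubated 37 °C for 24 h. MIC read visually. PBS (pH 7.4) with 2 mg/ml MTT then added, 12 h further incubation at room temperature, OD at 550 nm.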

Trichophyton rubrum = assay: Antifungal activity against Trichophyton rubrum after 48 hrs by MTT assay; assay type: functional, organism-based
Summary of the method: (§2)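 Fungi tested by microdilution in RPMI-1640 buffered with 0.165 mol/L MOPS to pH 7.0. Compounds from a 50 mg/ml DMSO stock serially diluted. Inoculum approx. 10⁵ cfu/ml, 37 °C for 48 h. MIC scored visually, then MTT (2 mg/ml in PBS) added, 12 h at room temperature, absorbance 550 nm.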

Aspergillus niger = assay: Antifungal activity against Aspergillus niger after 48 hrs by MTT assay; assay type: functional, organism-based; summary of the method: as §2
Candida albicans = assay: Antifungal activity against Candida albicans after 48 hrs by MTT assay; assay type: functional, organism-based; summary of the method: as §2
Escherichia coli = assay: Antibacterial activity against Escherichia coli after 24 hrs by MTT assay; assay type: functional; summary of the method: as §1
Pseudomonas fluorescens = assay: Antibacterial activity against Pseudomonas fluorescens after 24 hrs by MTT assay; assay type: functional; summary of the method: as §1
Staphylococcus aureus = assay: Antibacterial activity against Staphylococcus aureus after 24 hrs by MTT assay; assay type: functional; summary of the method: as §1

Compound | MIC (Bacillus subtilis) [µg/mL] | MIC (Trichophyton rubrum) | MIC (Aspergillus niger) | MIC (Candida albicans) | MIC (Escherichia coli) [µg/mL] | MIC (Pseudomonas fluorescens) [µg/mL] | MIC (Staphylococcus aureus) [µg/mL]
O=C(Cc1ccc(OCCCBr)cc1)c1c(O)cc(OCCCBr)cc1OCCCBr | 25 (≈ 40.1 µM) | inactive | inactive | inactive | 25 (≈ 40.1 µM) | > 50 | > 50
CC1(C)S[C@@H]2[C@H](NC(=O)Cc3ccccc3)C(=O)N2[C@H]1C(=O)O [PENICILLIN G] | 7.8 (≈ 23.3 µM) |  |  |  | > 50 | > 50 | 2 (≈ 5.98 µM)
O=C(Cc1ccc(O)cc1)c1c(O)cc(O)cc1O | 40.5 (≈ 156 µM) | inactive | inactive | inactive | 42.5 (≈ 163 µM) | > 50 | > 50
O=C(Cc1ccc(OCCCBr)cc1)c1c(OCCCBr)cc(OCCCBr)c(Cc2c(OCCCBr)cc(OCCCBr)c(C(=O)Cc3ccc(OCCCBr)cc3)c2O)c1O | 6.25 (≈ 4.97 µM) | inactive | inactive | inactive | 17.5 (≈ 13.9 µM) | > 50 | > 50
O=C(Cc1ccc(OCCBr)cc1)c1c(O)cc(OCCBr)cc1OCCBr | 30.5 (≈ 52.5 µM) | inactive | inactive | inactive | 36.5 (≈ 62.8 µM) | > 50 | > 50
COc1ccc(CC(=O)c2c(OC)cc(OC)c(Cc3c(OC)cc(OC)c(C(=O)Cc4ccc(OC)cc4)c3O)c2O)cc1 | 31.5 (≈ 51.1 µM) | inactive | inactive | inactive | 38.5 (≈ 62.4 µM) | > 50 | > 50
CC(=O)N1CCN(c2ccc(OCC3COC(Cn4ccnc4)(c4ccc(Cl)cc4Cl)O3)cc2)CC1 (stereo not given) [KETOCONAZOLE] | > 50 |  |  |  | > 50 | > 50 | > 50
O=C(O)COc1ccc(CC(=O)c2c(OCC(=O)O)cc(OCC(=O)O)c(Cc3c(OCC(=O)O)cc(OCC(=O)O)c(C(=O)Cc4ccc(OCC(=O)O)cc4)c3O)c2O)cc1 | 12.5 (≈ 14.2 µM) | inactive | inactive | inactive | 25 (≈ 28.4 µM) | > 50 | > 50
NC[C@H]1O[C@H](O[C@H]2[C@H](O)[C@@H](O[C@H]3O[C@H](CO)[C@@H](O)[C@H](N)[C@H]3O)[C@H](N)C[C@@H]2N)[C@H](O)[C@@H](O)[C@@H]1O [KANAMYCIN] | 1 (≈ 2.06 µM) |  |  |  | 0.45 (≈ 0.929 µM) | 3.9 (≈ 8.05 µM) | 1 (≈ 2.06 µM)
O=c1c(-c2ccc(O)cc2)coc2cc(O)cc(O)c12 [GENISTEIN] | > 50 | inactive | inactive | inactive | > 50 | > 50 | > 50
O=C(O)COc1ccc(CC(=O)c2c(O)cc(OCC(=O)O)cc2OCC(=O)O)cc1 | 45.5 (≈ 105 µM) | inactive | inactive | inactive | 48.5 (≈ 112 µM) | > 50 | > 50
COc1ccc(CC(=O)c2c(O)cc(OC)cc2OC)cc1 | > 50 | inactive | inactive | inactive | > 50 | > 50 | > 50
